ChEMBL document CHEMBL1130231, “Betidamino acid scan of the GnRH antagonist acyline” (J Med Chem, 1997)

Biological target: T1, Gonadotropin-releasing hormone receptor (Rattus norvegicus, UniProt P30969)
T1 sequence (P30969 whole entry): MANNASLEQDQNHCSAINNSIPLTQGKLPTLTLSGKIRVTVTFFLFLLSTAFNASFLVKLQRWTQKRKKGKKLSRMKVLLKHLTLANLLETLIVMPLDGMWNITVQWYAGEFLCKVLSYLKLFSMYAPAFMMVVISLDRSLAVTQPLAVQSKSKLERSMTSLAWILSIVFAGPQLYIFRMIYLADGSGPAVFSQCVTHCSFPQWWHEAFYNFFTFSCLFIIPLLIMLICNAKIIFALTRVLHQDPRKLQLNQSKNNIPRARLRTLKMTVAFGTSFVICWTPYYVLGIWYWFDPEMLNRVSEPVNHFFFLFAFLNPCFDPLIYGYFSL
Assay: Inhibition of binding of radiolabeled histrelin to Gonadotropin-releasing hormone receptor (GnRHr) in rat pituitary gland membranes
Type: cell membranes, Membrane
Procedure, shortened: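 Rat anterior pituitary membranes (male and female glands equal numbers), homogenized in 0.32 M sucrose/aprotinin, 4000g pellet, diluted 15-fold in 10 mM Hepes, 0.2% BSA, pH 7.6. Filtration onto PEI-treated glass filters, scintillation counting. IC50 in nM, duplicate, n = 1.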

SMILES | IC50
CC(=O)Nc1ccc(C[C@H](NC(=O)[C@H](CO)NC(=O)[C@@H](Cc2cccnc2)NC(=O)[C@@H](NC(=O)c2cn[nH]c2N)NC(=O)[C@@H](Cc2ccc3ccccc3c2)NC(C)=O)C(=O)N[C@H](Cc2ccc(NC(C)=O)cc2)C(=O)N[C@@H](CC(C)C)C(=O)N[C@@H](CCCCNC(C)C)C(=O)N2CCC[C@H]2C(=O)N[C@H](C)C(N)=O)cc1 (single isomer, unassigned) | > 1000 nM
CC(=O)Nc1ccc(C[C@H](NC(=O)[C@H](CO)NC(=O)[C@@H](NC(=O)c2cccnc2)NC(=O)[C@@H](Cc2ccc(Cl)cc2)NC(=O)[C@@H](Cc2ccc3ccccc3c2)NC(C)=O)C(=O)N[C@H](Cc2ccc(NC(C)=O)cc2)C(=O)N[C@@H](CC(C)C)C(=O)N[C@@H](CCCCNC(C)C)C(=O)N2CCC[C@H]2C(=O)N[C@H](C)C(N)=O)cc1 | 0.63 nM
CC(=O)Nc1ccc(C[C@H](NC(=O)[C@H](CO)NC(=O)[C@@H](Cc2cccnc2)NC(=O)[C@@H](Cc2ccc(Cl)cc2)NC(=O)[C@H](NC(C)=O)N(C)C(=O)c2ccc3ccccc3c2)C(=O)N[C@H](Cc2ccc(NC(C)=O)cc2)C(=O)N[C@@H](CC(C)C)C(=O)N[C@@H](CCCCNC(C)C)C(=O)N2CCC[C@H]2C(=O)N[C@H](C)C(N)=O)cc1 | 9.2 nM
CC(=O)Nc1ccc(C[C@@H](NC(=O)[C@H](NC(=O)c2ccc(O)cc2)NC(=O)[C@H](CO)NC(=O)[C@@H](Cc2cccnc2)NC(=O)[C@@H](Cc2ccc(Cl)cc2)NC(=O)[C@@H](Cc2ccc3ccccc3c2)NC(C)=O)C(=O)N[C@@H](CC(C)C)C(=O)N[C@@H](CCCCNC(C)C)C(=O)N2CCC[C@H]2C(=O)N[C@H](C)C(N)=O)cc1 | 0.3 nM
CC(=O)Nc1ccc(C[C@H](NC(=O)[C@H](CO)NC(=O)[C@@H](NC(=O)c2ccncc2)NC(=O)[C@@H](Cc2ccc(Cl)cc2)NC(=O)[C@@H](Cc2ccc3ccccc3c2)NC(C)=O)C(=O)N[C@H](Cc2ccc(NC(C)=O)cc2)C(=O)N[C@@H](CC(C)C)C(=O)N[C@@H](CCCCNC(C)C)C(=O)N2CCC[C@H]2C(=O)N[C@H](C)C(N)=O)cc1 (single isomer, unassigned) | 1.4 nM
CC(=O)Nc1ccc(C[C@H](NC(=O)[C@H](CO)NC(=O)[C@H](NC(=O)c2cccnc2)NC(=O)[C@@H](Cc2ccc(Cl)cc2)NC(=O)[C@@H](Cc2ccc3ccccc3c2)NC(C)=O)C(=O)N[C@H](Cc2ccc(NC(C)=O)cc2)C(=O)N[C@@H](CC(C)C)C(=O)N[C@@H](CCCCNC(C)C)C(=O)N2CCC[C@H]2C(=O)N[C@H](C)C(N)=O)cc1 | 0.76 nM
CC(=O)Nc1ccc(C[C@H](NC(=O)[C@H](CO)NC(=O)[C@@H](Cc2cccnc2)NC(=O)[C@@H](Cc2ccc(Cl)cc2)NC(=O)[C@@H](Cc2ccc3ccccc3c2)NC(C)=O)C(=O)N[C@H](Cc2ccc(NC(C)=O)cc2)C(=O)N[C@@H](NC(=O)C(C)C)C(=O)N[C@@H](CCCCNC(C)C)C(=O)N2CCC[C@H]2C(=O)N[C@H](C)C(N)=O)cc1 | 2 nM
CC(=O)Nc1ccc(C[C@H](NC(=O)[C@H](CO)NC(=O)[C@@H](Cc2cccnc2)NC(=O)[C@@H](Cc2ccc(Cl)cc2)NC(=O)[C@H](NC(C)=O)NC(=O)c2ccc3ccccc3c2)C(=O)N[C@H](Cc2ccc(NC(C)=O)cc2)C(=O)N[C@@H](CC(C)C)C(=O)N[C@@H](CCCCNC(C)C)C(=O)N2CCC[C@H]2C(=O)N[C@H](C)C(N)=O)cc1 | 0.88 nM
CC(=O)Nc1ccc(C[C@H](NC(=O)[C@H](CO)NC(=O)[C@@H](Cc2cccnc2)NC(=O)[C@@H](Cc2ccc(Cl)cc2)NC(=O)[C@@H](Cc2ccc3ccccc3c2)NC(C)=O)C(=O)N[C@H](Cc2ccc(NC(C)=O)cc2)C(=O)N[C@@H](CC(C)C)C(=O)N[C@H](C(=O)N2CCC[C@H]2C(=O)N[C@H](C)C(N)=O)N(C)C(=O)CCNC(C)C)cc1 (single isomer, unassigned) | 0.5 nM
CC(=O)Nc1ccc(C[C@H](NC(=O)[C@H](CO)NC(=O)[C@@H](Cc2cccnc2)NC(=O)[C@@H](Cc2ccc(Cl)cc2)NC(=O)[C@@H](Cc2ccc3ccccc3c2)NC(C)=O)C(=O)N[C@H](Cc2ccc(NC(C)=O)cc2)C(=O)N[C@@H](CC(C)C)C(=O)N[C@@H](C(=O)N2CCC[C@H]2C(=O)N[C@H](C)C(N)=O)N(C)C(=O)CCNC(C)C)cc1 (single isomer, unassigned) | 2.4 nM

The remaining lines, values ahead:

IC50 | SMILES
0.056 nM | CC(=O)Nc1ccc(C[C@H](NC(=O)[C@@H](NC(=O)CO)NC(=O)[C@@H](Cc2cccnc2)NC(=O)[C@@H](Cc2ccc(Cl)cc2)NC(=O)[C@@H](Cc2ccc3ccccc3c2)NC(C)=O)C(=O)N[C@H](Cc2ccc(NC(C)=O)cc2)C(=O)N[C@@H](CC(C)C)C(=O)N[C@@H](CCCCNC(C)C)C(=O)N2CCC[C@H]2C(=O)N[C@H](C)C(N)=O)cc1 (single isomer, unassigned)
1.7 nM | CC(=O)Nc1ccc(C[C@H](NC(=O)[C@H](CO)NC(=O)[C@@H](Cc2cccnc2)NC(=O)[C@@H](Cc2ccc(Cl)cc2)NC(=O)[C@@H](Cc2ccc3ccccc3c2)NC(C)=O)C(=O)N[C@H](Cc2ccc(NC(C)=O)cc2)C(=O)N[C@H](C(=O)N[C@@H](CCCCNC(C)C)C(=O)N2CCC[C@H]2C(=O)N[C@H](C)C(N)=O)N(C)C(C)=O)cc1
0.67 nM | CC(=O)Nc1ccc(C[C@H](NC(=O)[C@H](CO)NC(=O)[C@@H](Cc2cccnc2)NC(=O)[C@@H](Cc2ccc(Cl)cc2)NC(=O)[C@@H](Cc2ccc3ccccc3c2)NC(C)=O)C(=O)N[C@H](Cc2ccc(NC(C)=O)cc2)C(=O)N[C@@H](CC(C)C)C(=O)N[C@@H](CCCCNC(C)C)C(=O)N2CCC[C@H]2C(=O)N[C@H](C(N)=O)N(C)C=O)cc1
0.43 nM | CC(=O)Nc1ccc(C[C@@H](NC(=O)[C@H](NC(=O)[C@H](CO)NC(=O)[C@@H](Cc2cccnc2)NC(=O)[C@@H](Cc2ccc(Cl)cc2)NC(=O)[C@@H](Cc2ccc3ccccc3c2)NC(C)=O)N(C)C(=O)c2ccc(NC(C)=O)cc2)C(=O)N[C@@H](CC(C)C)C(=O)N[C@@H](CCCCNC(C)C)C(=O)N2CCC[C@H]2C(=O)N[C@H](C)C(N)=O)cc1
1.2 nM | CC(=O)Nc1ccc(C[C@H](NC(=O)[C@H](CO)NC(=O)[C@@H](Cc2cccnc2)NC(=O)[C@H](NC(=O)[C@@H](Cc2ccc3ccccc3c2)NC(C)=O)N(C)C(=O)c2ccc(Cl)cc2)C(=O)N[C@H](Cc2ccc(NC(C)=O)cc2)C(=O)N[C@@H](CC(C)C)C(=O)N[C@@H](CCCCNC(C)C)C(=O)N2CCC[C@H]2C(=O)N[C@H](C)C(N)=O)cc1
0.3 nM | CC(=O)Nc1ccc(C[C@H](NC(=O)[C@H](NC(=O)CO)NC(=O)[C@@H](Cc2cccnc2)NC(=O)[C@@H](Cc2ccc(Cl)cc2)NC(=O)[C@@H](Cc2ccc3ccccc3c2)NC(C)=O)C(=O)N[C@H](Cc2ccc(NC(C)=O)cc2)C(=O)N[C@@H](CC(C)C)C(=O)N[C@@H](CCCCNC(C)C)C(=O)N2CCC[C@H]2C(=O)N[C@H](C)C(N)=O)cc1 (single isomer, unassigned)
5.3 nM | CC(=O)Nc1ccc(C[C@H](NC(=O)[C@H](CO)NC(=O)[C@@H](Cc2cccnc2)NC(=O)[C@@H](Cc2ccc(Cl)cc2)NC(=O)[C@@H](Cc2ccc3ccccc3c2)NC(C)=O)C(=O)N[C@H](C(=O)N[C@@H](CC(C)C)C(=O)N[C@@H](CCCCNC(C)C)C(=O)N2CCC[C@H]2C(=O)N[C@H](C)C(N)=O)N(C)C(=O)c2ccc(NC(C)=O)cc2)cc1 (mixture of isomers)
5.5 nM | CC(=O)Nc1ccc(C[C@H](NC(=O)[C@@H](NC(=O)[C@@H](Cc2cccnc2)NC(=O)[C@@H](Cc2ccc(Cl)cc2)NC(=O)[C@@H](Cc2ccc3ccccc3c2)NC(C)=O)N(C)C=O)C(=O)N[C@H](Cc2ccc(NC(C)=O)cc2)C(=O)N[C@@H](CC(C)C)C(=O)N[C@@H](CCCCNC(C)C)C(=O)N2CCC[C@H]2C(=O)N[C@H](C)C(N)=O)cc1 (single isomer, unassigned)
1.9 nM | CC(=O)Nc1ccc(C[C@H](NC(=O)[C@H](CO)NC(=O)[C@@H](Cc2cccnc2)NC(=O)[C@@H](Cc2ccc(Cl)cc2)NC(=O)[C@@H](Cc2ccc3ccccc3c2)NC(C)=O)C(=O)N[C@@H](C(=O)N[C@@H](CC(C)C)C(=O)N[C@@H](CCCCNC(C)C)C(=O)N2CCC[C@H]2C(=O)N[C@H](C)C(N)=O)N(C)C(=O)c2ccc(NC(C)=O)cc2)cc1 (mixture of isomers)
36 nM | CC(=O)Nc1ccc(C[C@H](NC(=O)[C@H](CO)NC(=O)[C@@H](NC(=O)[C@@H](Cc2ccc(Cl)cc2)NC(=O)[C@@H](Cc2ccc3ccccc3c2)NC(C)=O)N(C)C(=O)c2cccnc2)C(=O)N[C@H](Cc2ccc(NC(C)=O)cc2)C(=O)N[C@@H](CC(C)C)C(=O)N[C@@H](CCCCNC(C)C)C(=O)N2CCC[C@H]2C(=O)N[C@H](C)C(N)=O)cc1 (single isomer, unassigned)
0.3 nM | CC(=O)Nc1ccc(C[C@H](NC(=O)[C@H](CO)NC(=O)[C@@H](Cc2cccnc2)NC(=O)[C@@H](Cc2ccc(Cl)cc2)NC(=O)[C@@H](Cc2ccc3ccccc3c2)NC(C)=O)C(=O)N[C@H](Cc2ccc(NC(C)=O)cc2)C(=O)N[C@@H](CC(C)C)C(=O)N[C@@H](CCCCNC(C)C)C(=O)N2CCC[C@H]2C(=O)N[C@H](C)C(N)=O)cc1
280 nM | CC(=O)Nc1ccc(C[C@H](NC(=O)[C@H](CO)NC(=O)[C@@H](Cc2cccnc2)NC(=O)[C@@H](NC(=O)[C@@H](Cc2ccc3ccccc3c2)NC(C)=O)N(C)C(=O)c2ccc(Cl)cc2)C(=O)N[C@H](Cc2ccc(NC(C)=O)cc2)C(=O)N[C@@H](CC(C)C)C(=O)N[C@@H](CCCCNC(C)C)C(=O)N2CCC[C@H]2C(=O)N[C@H](C)C(N)=O)cc1 (mixture of isomers)
0.23 nM | CC(=O)Nc1ccc(C[C@H](NC(=O)[C@H](CO)NC(=O)[C@H](Cc2cccnc2)NC(=O)[C@@H](Cc2ccc(Cl)cc2)NC(=O)[C@@H](Cc2ccc3ccccc3c2)NC(C)=O)C(=O)N[C@H](Cc2ccc(NC(C)=O)cc2)C(=O)N[C@@H](CC(C)C)C(=O)N[C@@H](CCCCNC(C)C)C(=O)N2CCC[C@H]2C(=O)N[C@H](C)C(N)=O)cc1
